Measurements taken from article PMC3163034 (Digestive diseases and sciences, 2011).
Counter-ions that a name gives are not always drawn.

Experiments:
[1] = rats; cited from earlier work
[2] = Plasma levels of orally administered AT1a antagonists in DSS-treated mice; format: in vivo; conditions: 10 mg/kg; for Cmax at 2 h: mouse, plasma, po
How it was run: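 Mice given DSS for 7 days received test compound orally at 10 mg/kg and were killed 2 h later. Plasma was collected by cardiac puncture, diluted tenfold in mobile phase, and quantified by LC-MS/MS on a C18 column (150 × 2.0 mm, 0.2 ml/min). Data are mean ± SD, n = 5.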

[3] = Blood pressure and heart rate by tail-cuff in DSS mice; format: in vivo; conditions: transanal treatment, compared to naive group
How it was run: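 Mice received DSS in drinking water for 7 days plus daily transanal test compound (100 or 10 mg/kg/day) suspended in ddH2O, 0.25 ml total, via blunt needle. Naive controls received transanal water only. Heart rate and blood pressure were taken by automated noninvasive tail-cuff on DSS day 6, 1 h before (Pre) and 2 h after (Post) transanal dosing. Data are mean ± SD.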

[4] = Ussing-chamber permeability across excised mouse intestinal segments; format: in vitro ADME, mice; conditions: for Peff, Colon (mean ± SD) / Peff, Small intestine (mean ± SD): 1 mg/ml mucosal side, pH 7.4, 37°C
How it was run: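 Freshly isolated jejunum and left-sided colon from naive and 7-day DSS-treated mice, mounted with 0.3 cm2 exposed area. Both sides held 5 ml Krebs buffer, pH 7.4, 37°C, gassed with 95% O2/5% CO2. Test compound added mucosally (final 1 mg/ml). Serosal samples taken every 20 min from 0 to 120 min, in triplicate, and measured by LC-MS/MS. Peff = (dC/dt)·V/(A·Co).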

[5] = Colonic mucosa and mesenteric blood flow by laser Doppler perfusion imaging; format: in vivo, mice; conditions: 7 days of DSS, transanal treatment, n = 6; for Colonic blood flow at the mucosal level: naive 1.91 ± 0.26, mean ± SD; for Mesenteric blood flow: naive 2.82 ± 0.23, mean ± SD
How it was run: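 After 7 days of DSS in drinking water, with daily transanal test compound (10 or 100 mg/kg/day) or water, and naive controls, mice (n = 6/group) were anesthetized just before harvest. Median laparotomy exposed the mesentery. A […] LDPI beam 12 cm above scanned the mesentery and 2 cm of distal colonic mucosa. Perfusion was normalized to total pixel area (mean ± SD).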

[6] = Normal rat jejunum, Ussing chamber; cited from earlier work
[7] = 2 h after oral administration, DSS mice

| SMILES | oral 50% effective dose (ED50, blood pressure lowering) [1] | plasma level compared to candesartan [2, 7] | plasma level compared to losartan [2, 7] | Cmax at 2 h [2] | Heart rate [3] | Peff, Colon (mean ± SD) ([4]; DSS-treated mice (7 days)) | Peff, Small intestine (mean ± SD) ([4]; DSS-treated mice (7 days)) | Peff, Colon (mean ± SD) ([4]; Normal (naive) mice) | Peff, Small intestine (mean ± SD) ([4]; Normal (naive) mice) | permeability coefficient compared to other AT1aR-antagonists ([4]; Ussing chamber, both naive- and DSS-treated specimens) | Colonic blood flow at the mucosal level [5] | Mesenteric blood flow [5] | Peff, Small intestine [6] |
| --- | --- | --- | --- | --- | --- | --- | --- | --- | --- | --- | --- | --- | --- |
| CCCCc1ncc(CO)n1Cc1ccc(-c2ccccc2-c2nn[nH]n2)cc1 [DCL, 2-butyl-1-[[2′-(2H-tetrazol-5-yl)[1,1′-biphenyl]-4-yl]methyl]-1H-imidazole-5-methanol] | > 100 mg/kg | over tenfold lower | threefold lower | 37.8 ± 26.4 ng/mL | not significantly different | 2.66 ± 0.96 ×10⁻⁶ cm/s | 1.52 ± 1.31 ×10⁻⁶ cm/s | 1.58 ± 1.24 ×10⁻⁶ cm/s | 1.37 ± 0.15 ×10⁻⁶ cm/s | threefold to sixfold lower | failed to change | failed to change | – |
| C[C@H](N[C@@H](CCc1ccccc1)C(=O)O)C(=O)N1CCC[C@H]1C(=O)O [Enalaprilat] | – | – | – | – | – | – | – | – | – | – | – | – | 6e+12 ×10⁻⁶ cm/s |
| CCOc1nc2cccc(C(=O)O)c2n1Cc1ccc(-c2ccccc2-c2nnn[nH]2)cc1 [candesartan, 2-ethoxy-1-[[2′-(2H-tetrazol-5-yl)[1,1′-biphenyl]-4-yl]methyl]-1H-benzimidazole-7-carboxylic acid] | – | – | – | 569 ± 188 ng/mL | did decline significantly | 5.94 ± 4.41 ×10⁻⁶ cm/s | 3.85 ± 2.03 ×10⁻⁶ cm/s | 4.13 ± 3.04 ×10⁻⁶ cm/s | 7.85 ± 5.91 ×10⁻⁶ cm/s | – | 0.92 ± 0.20 | 1.56 ± 0.33 | – |
| CCCCc1nc(Cl)c(CO)n1Cc1ccc(-c2ccccc2-c2nn[nH]n2)cc1 [losartan, 2-butyl-4-chloro-1-[[2′-(2H-tetrazol-5-yl)[1,1′-biphenyl]-4-yl]methyl]-1H-imidazole-5-methanol, mono-potassium salt] | 0.59 mg/kg | – | – | 117 ± 87 ng/mL | not significantly different | 5.77 ± 3.37 ×10⁻⁶ cm/s | 5.24 ± 1.4 ×10⁻⁶ cm/s | 6.4 ± 5.6 ×10⁻⁶ cm/s | 4.21 ± 1.67 ×10⁻⁶ cm/s | – | 0.88 ± 0.32 | 1.97 ± 0.58 | – |
